These results are taken from ChEMBL document CHEMBL3352378, “Novel carbazole inhibits phospho-STAT3 through induction of protein-tyrosine phosphatase PTPN6” (J Med Chem, 2014).

Structures are written as SMILES. The source made the active and inactive calls. The calls are words filed in the database; no cut-off is given here.

This assay concerns the target Signal transducer and activator of transcription 3 (Homo sapiens) (UniProt P40763). Briefly: Inhibition of STAT3C-mediated transcription in human Hs578T cells at 1 uM after 24 hrs by luciferase reporter gene assay. The class given is cell-based. To be noted: Hs-578T. The gist of the method: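 HS578T cells co-transfected with a constitutively active STAT3 (STAT3C) expression vector and the APRE-Luc reporter. Treated at 1 μM for 24 h, with JAK2 inhibitor AZD1480 for comparison. Luciferase measured; mean ± SD of triplicates.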
For orientation: Reporter assays use an easily measured gene product as a stand-in for the process of interest.

Sequence of Signal transducer and activator of transcription 3 (Homo sapiens) (P40763 whole entry): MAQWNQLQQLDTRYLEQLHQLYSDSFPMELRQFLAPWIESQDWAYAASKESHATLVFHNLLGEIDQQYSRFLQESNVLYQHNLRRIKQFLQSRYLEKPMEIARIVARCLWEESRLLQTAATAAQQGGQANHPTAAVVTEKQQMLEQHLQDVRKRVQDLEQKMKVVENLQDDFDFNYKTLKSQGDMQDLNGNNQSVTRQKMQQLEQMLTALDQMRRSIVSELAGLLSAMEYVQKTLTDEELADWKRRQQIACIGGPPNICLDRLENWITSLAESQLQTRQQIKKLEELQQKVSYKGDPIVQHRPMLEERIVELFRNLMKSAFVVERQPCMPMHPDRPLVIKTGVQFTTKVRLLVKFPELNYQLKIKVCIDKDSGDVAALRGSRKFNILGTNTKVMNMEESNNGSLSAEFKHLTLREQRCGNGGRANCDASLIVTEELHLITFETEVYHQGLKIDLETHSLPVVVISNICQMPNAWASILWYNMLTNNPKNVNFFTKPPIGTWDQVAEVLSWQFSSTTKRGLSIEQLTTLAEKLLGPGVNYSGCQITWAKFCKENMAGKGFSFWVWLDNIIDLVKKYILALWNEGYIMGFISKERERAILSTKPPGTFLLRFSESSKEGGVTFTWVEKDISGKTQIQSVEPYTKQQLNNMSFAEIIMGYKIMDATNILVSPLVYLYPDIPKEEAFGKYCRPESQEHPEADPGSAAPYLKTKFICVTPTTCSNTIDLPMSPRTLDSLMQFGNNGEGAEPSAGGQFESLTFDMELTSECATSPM

For the compound `Cc1cc(Nc2nc(N[C@@H](C)c3ncc(F)cn3)ncc2Cl)[nH]n1`, the inhibition entry is “Active”.
